Screening data: PubChem, Broad Institute
A1 apoptosis 2: blocks A1, raising caspase activity; MEF A1-2A-BIM cells, caspase-Glo luminescence, 3 h; percent of clofoctol response, DMSO zero; caspase activation, % (no concentration beside the values); 24,000 tested, under 10 active; AID 2465; in the data active means caspase activation above about 5.9%
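Material: mouse embryonic fibroblasts co-expressing A1 and BIM (A1-2A-BIM), primed for A1 dependence / Quantity: 2500 cells/well / Buffer or medium: RPMI-1640 growth medium with 10% FBS / Doses: 50 nL compound per well, pinned / Schedule: 3 h compound exposure at 37 °C / Signal: Caspase-Glo luminescence (DEVD substrate) / Measure: Caspase-3/7 activation, seen as rise in luminescence signal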
T cruzi intra: inhibitors of intracellular Trypanosoma cruzi | activity score (inhibition), % at 5.01 µM | hit rate 4.9% among 22,000 | intracellular Trypanosoma cruzi in host cells, plate reader; in the data active means activity score above about 55%;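 further: parasites and compound incubated about four days before reading; 0% = median of neutral control wells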
INS-1E rescue: rescue of cytokine-induced death in INS-1E beta cells; protection from cytokine-induced ATP loss, % at 10 µM; hit rate 0.1% among 20,000; INS-1E cytokine-induced death, ATP luminescence, 48 h; normalised: neutral wells 0, positive control 100;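 active means mean replicate protection from cytokine-induced ATP loss at least 50% and at least 75% of replicates each reaching 50%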
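Material: INS-1E rat cells; Quantity: 8000 cells/well; Buffer or medium: phenol-red-free RPMI with 5% fetal bovine serum; Probe or stimulus: cytokine cocktail of IFN-γ, TNF-α and IL-1β; Compound dosing: single test concentration per compound, delivered by pin transfer; Incubation: 48 h co-treatment, 10 min post-lysis read; Signal: CellTiter-Glo luminescence.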
An asterisk follows results filed as active. The sample as a whole holds a higher share of hits than the screen did.

For C[C@H](CO)N1C[C@H](C)[C@@H](CN(C)Cc2ccccc2)Oc2c(NS(C)(=O)=O)cccc2C1=O the results were A1 apoptosis 2 0, T cruzi intra 59* and INS-1E rescue 2.
Screening O=C(N/N=C/c1cc(Br)c(O)c(Br)c1)c1ccccc1O returned T cruzi intra -13 and INS-1E rescue -57.
`O=C(NO)c1ccc(C(=O)N/N=C/c2ccccc2Br)cc1` gave A1 apoptosis 2 -2, T cruzi intra 14 and INS-1E rescue -6.
C[C@@H]1CN([C@H](C)CO)C(=O)Cc2cc(NC(=O)C3CCCCC3)ccc2O[C@@H]1CN(C)Cc1ccc(Cl)c(Cl)c1 was read as T cruzi intra 57* and INS-1E rescue -78.
For C[C@@H]1CN([C@H](C)CO)C(=O)c2cccc(N(C)C)c2O[C@@H]1CN(C)Cc1ccc(C(=O)Nc2ccccc2N)cc1 the results were T cruzi intra 28 and INS-1E rescue 8.
For C[C@@H]1C=C(C(=O)Nc2ccccc2)O[C@H](OCCCCO)C1 the results were A1 apoptosis 2 0.
Screening COc1ccc(C#Cc2cnc3c(c2)C(=O)N([C@H](C)CO)C[C@H](C)[C@H](CN(C)Cc2cccc(C(F)(F)F)c2)O3)cc1OC returned A1 apoptosis 2 0 and T cruzi intra 84*.
`Cc1ccc(S(=O)(=O)Nc2ccc3c(c2)C(=O)N([C@H](C)CO)C[C@H](C)[C@@H](CN(C)Cc2ccc(C(F)(F)F)cc2)O3)cc1` gave A1 apoptosis 2 -2, T cruzi intra 67* and INS-1E rescue 3.
For COC(=O)CCCCCCC(=O)N/N=C/C1=CCCCC1 the results were A1 apoptosis 2 0, T cruzi intra 0 and INS-1E rescue -1.
Screening C=CCNC(=O)[C@@H]1[C@H]2C(=O)O[C@H](c3ccccc3)[C@H](c3ccccc3)N2[C@H](c2ccc(O)cc2)[C@@]12C(=O)Nc1ccc(C#Cc3ccc(OC)cc3)cc12 returned A1 apoptosis 2 0.
Screening Cc1nnc(Sc2ccc(/C=N/NC(=O)c3ccc(C(=O)NO)cc3)o2)n1C returned A1 apoptosis 2 1, T cruzi intra -14 and INS-1E rescue 7.
`Cc1ccc(S(=O)(=O)N(C)C[C@H]2OCCCC[C@@H](C)Oc3ccc(NS(=O)(=O)c4ccc(Cl)cc4)cc3C(=O)N([C@H](C)CO)C[C@@H]2C)cc1` gave T cruzi intra 64* and INS-1E rescue -10.
Screening COc1ccc(CN(C)C[C@@H]2Oc3ccc(NS(=O)(=O)c4ccc(OC)cc4)cc3CC(=O)N([C@@H](C)CO)C[C@H]2C)cc1 returned A1 apoptosis 2 -1.
Screening C[C@@H]1CN([C@@H](C)CO)C(=O)Cc2cc(NC(=O)Nc3ccccc3)ccc2O[C@@H]1CN(C)Cc1ccc(Oc2ccccc2)cc1 returned T cruzi intra 81* and INS-1E rescue -74.
C[C@@H]1CN([C@H](C)CO)C(=O)Cc2cc(NC(=O)NC3CCCCC3)ccc2O[C@H]1CN(C)Cc1ccc(Oc2ccccc2)cc1 was read as A1 apoptosis 2 1, T cruzi intra 64* and INS-1E rescue -29.
Screening COc1ccc(S(=O)(=O)N(C)C[C@@H]2Oc3ncc(-c4cccc(C(F)(F)F)c4)cc3C(=O)N([C@H](C)CO)C[C@@H]2C)cc1 returned A1 apoptosis 2 -1 and T cruzi intra 46.
Screening COc1cc(/C=N/NC(=O)CCCCCC(=O)Nc2ccccc2O)c(Br)cc1O returned T cruzi intra 9 and INS-1E rescue 16.
`C[C@H](CO)N1C[C@H](C)[C@@H](CN(C)Cc2ccc3c(c2)OCO3)Oc2ccc(NS(=O)(=O)c3ccc(F)cc3)cc2C1=O` gave A1 apoptosis 2 -1, T cruzi intra 59* and INS-1E rescue 3.
C=CCOC(=O)[C@H]1[C@@H]2C(=O)O[C@@H](c3ccccc3)[C@@H](c3ccccc3)N2[C@@H](c2ccc(OCCOC(=O)[C@@H]3C[C@@H]4C(=O)N[C@@H](Cc5ccccc5)C(=O)N4[C@@H]3c3cccc(OCCO)c3)cc2)[C@]12C(=O)Nc1ccc(I)cc12 was read as A1 apoptosis 2 -1.
